Published values gathered from unrelated publications.
Compare with care: the assays were run in different laboratories.

SMILES | cell line | test | setting | IC50 [nM]
CC(C)c1ccccc1[C@@H]1CCCN1C1CC2(CCN(c3ccc(C(=O)NS(=O)(=O)c4ccc(NC[C@H]5CC[C@](C)(O)CC5)c([N+](=O)[O-])c4)c(Oc4cnc5[nH]ccc5c4)c3)CC2)C1 | DOHH-2 | cell growth or viability, ATP luminescence | 48 h | 6.5
CCCOc1nc(-c2cccc(O)c2)cc(-c2cc3ccccc3nc2N2CCOCC2)c1C#N | NFS-60 | cell growth or viability, MTT | 72 h | 151
CCNCCCn1c2c(c3cc(OC)c(OC)cc3c1=O)C(=O)c1cc3c(nc1-2)OCO3 | Raji | cell growth or viability, MTS | 72 h | 125
COc1ccc(-c2cc(-c3ccc(Br)cc3)c3c(=O)n(C)c(=O)n(C)c3n2)cc1 | HCT-116 | cell growth or viability, MTT | 48 h | 10800
C=CC(=O)Nc1cc(Nc2nccc(-c3cn(C)c4ccccc34)n2)c(OC)cc1N(C)CCN(C)C | PC-9 | cell growth or viability, MTS | 72 h | 1440
C=C(F)C(=O)N1CCN(c2nc(OC[C@@H]3CCCN3C)nc3c2CCN(c2cccc4cccc(Cl)c24)C3)C[C@@H]1CC#N | PC-9 | cell growth or viability, ATP luminescence |  | 2010
Cn1nnc2c(C(N)=O)ncn2c1=O | U-87 MG | cell growth or viability, trypan blue | 72 h | 50000
O=C(CCO)NCc1ccccc1 | DH82 | NO release, inhibitor, Griess | 24 h, LPS-stimulated | 57500
CCCOc1nc(-c2cccc(O)c2)cc(-c2cc3cc(Cl)ccc3nc2N2CCOCC2)c1C#N | NFS-60 | cell growth or viability, MTT | 72 h | 244
NCCC(=O)NCc1ccccc1 | DH82 | NO release, inhibitor, Griess | 24 h, LPS-stimulated | 158000
COc1cc2c(cc1OC)-c1cc3ccc(OC)c(OCCN)c3c[n+]1CC2 | PC-9 | cell growth or viability, MTT | 72 h | > 80000
COc1ccc(-c2cc(-c3cccc(Br)c3)c3c(=O)n(C)c(=O)n(C)c3n2)cc1 | HCT-116 | cell growth or viability, MTT | 48 h | 7880
COCCC(=O)NCc1ccccc1 | DH82 | NO release, inhibitor, Griess | 24 h, LPS-stimulated | 171000
CCOc1nc(-c2cccc(O)c2)cc(-c2cc3ccccc3nc2N2CCOCC2)c1C#N | NFS-60 | cell growth or viability, MTT | 72 h | 85
NC(=O)c1ccncc1 | DH82 | PGE2 release, inhibitor, ELISA | 24 h, LPS-stimulated | > 200000
COc1cc2c3c(n(CCCNCCO)c(=O)c2cc1OC)-c1nc2c(cc1C3=O)OCO2 | Raji | cell growth or viability, MTS | 72 h | 132
O=C(CCNNC(=O)c1ccncc1)NCc1ccccc1 | DH82 | PGE2 release, inhibitor, ELISA | 24 h, LPS-stimulated | > 200000
COc1cc2c3c(n(CCCNC(C)C)c(=O)c2cc1OC)-c1nc2c(cc1C3=O)OCO2 | Raji | cell growth or viability, MTS | 72 h | 180
CN1Cc2c(N)cccc2C(=O)N1C1CCC(=O)NC1=O (stereo not shown) | NCI-H929 | cell growth or viability, CCK-8 | 96 h | < 330
